The results in this text go back to ChEMBL document CHEMBL3244066, “Inhibition of histidine decarboxylase. Derivatives of histidine” (J Med Chem, 1977).

Peptide text beside a SMILES is read from it.

The first experiment has as its target T1, Histidine decarboxylase (Rattus norvegicus) (UniProt P16453).
T1 sequence (whole entry): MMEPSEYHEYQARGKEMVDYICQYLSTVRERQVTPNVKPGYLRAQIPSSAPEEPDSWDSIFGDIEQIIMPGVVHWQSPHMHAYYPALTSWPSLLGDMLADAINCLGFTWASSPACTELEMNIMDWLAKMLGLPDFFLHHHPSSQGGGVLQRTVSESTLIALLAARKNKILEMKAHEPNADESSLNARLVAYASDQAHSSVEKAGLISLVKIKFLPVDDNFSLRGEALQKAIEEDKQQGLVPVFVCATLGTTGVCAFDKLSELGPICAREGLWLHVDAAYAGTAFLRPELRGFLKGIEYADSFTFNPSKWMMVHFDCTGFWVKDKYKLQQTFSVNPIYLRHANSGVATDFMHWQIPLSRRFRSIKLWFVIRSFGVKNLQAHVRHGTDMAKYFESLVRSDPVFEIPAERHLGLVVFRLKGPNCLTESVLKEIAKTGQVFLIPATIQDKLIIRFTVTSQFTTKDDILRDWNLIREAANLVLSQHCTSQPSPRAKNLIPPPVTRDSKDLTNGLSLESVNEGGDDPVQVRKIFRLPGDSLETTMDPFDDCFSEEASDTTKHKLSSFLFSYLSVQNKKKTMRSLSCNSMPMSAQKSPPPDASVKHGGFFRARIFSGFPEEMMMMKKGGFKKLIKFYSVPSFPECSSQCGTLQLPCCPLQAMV
The experiment in a line: Inhibition of histidine decarboxylase in Sprague-Dawley rat stomach assessed as decrease in 14CO2 production using L-histidine-carboxyl-14C as substrate at 0.012 mM by scintillation counting analysis. The method in brief: (§1)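 Enzyme from rat stomach: homogenized in 0.1 M K phosphate–0.1 mM pyridoxal phosphate, pH 6.9, at 0–4 °C. Then 39 000g and 100 000g spins and a 20–45% ammonium sulfate cut. Assayed in triplicate with 0.05 M K phosphate, pH 6.9, 0.03 mM PLP and 0.24 mM L-histidine-carboxyl-14C (final) for 30 min at 37 °C. Inhibitors were fresh in water, generally 0.1 mM. HCl-released 14CO2 was trapped on Hyamine paper for 1 h and counted. % inhibition was taken after blank subtraction.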
With `CCOC(=O)[C@@H](N)Cc1c[nH]cn1`, the inhibition stood at 50%.

The next experiment deals with T1, Histidine decarboxylase (Rattus norvegicus). Kind of experiment: Inhibition of histidine decarboxylase in Sprague-Dawley rat stomach assessed as decrease in 14CO2 production using L-histidine-carboxyl-14C as substrate at 0.004 mM by scintillation counting analysis. The method in brief:
as §1
In the case of `COC(=O)[C@@H](N)Cc1c[nH]cn1`, the inhibition amounted to 50%.

The target of the next experiment is T2, Histidine decarboxylase (Rattus norvegicus, UniProt P16453).
T2 sequence (P16453 whole entry): T1 sequence (whole entry)
The experiment in a line: Inhibition of histidine decarboxylase in Sprague-Dawley rat stomach assessed as decrease in 14CO2 production using L-histidine-carboxyl-14C as substrate by Dixon plot analysis. In a few lines: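 Ki from a Dixon plot of reciprocal activity versus inhibitor concentration. Used the ammonium sulfate–fractionated rat stomach extract, 0.24 mM L-histidine-carboxyl-14C, 0.03 mM PLP, pH 6.9 phosphate, 30 min at 37 °C, and Hyamine trapping of 14CO2 with scintillation counting. Inhibitor was run in duplicate at four concentrations from 1 to 50 μM.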
For `COC(=O)[C@@H](N)Cc1c[nH]cn1`, the Ki was 1800 nM.

The next experiment addresses T1, Histidine decarboxylase (Rattus norvegicus). The experiment in a line: Inhibition of histidine decarboxylase in Sprague-Dawley rat stomach assessed as decrease in 14CO2 production using L-histidine-carboxyl-14C as substrate at 0.10 mM by scintillation counting analysis. In a few lines:
as §1
As to `COC(=O)CCc1c[nH]cn1`, the inhibition was 10%.
The same measure, in the same setting: to `COC(=O)[C@@H](N)Cc1nc[nH]c1[N+](=O)[O-]` belongs 3%; to `C[C@](N)(Cc1c[nH]cn1)C(=O)O`, 19%; to `C[n+]1c[nH]cc1C[C@H](N)C(=O)O`, 0%.
Still for that read-out and setting: the same measure for `Cn1cnc(C[C@H](N)C(=O)O)c1`: 0%; for `N[C@@H](Cc1cnc[nH]1)C(=O)NO`: 14%; for `N[C@@H](Cc1nc[nH]c1[N+](=O)[O-])C(=O)O`: 0%.
With `N[C@@H](Cc1c[nH]cn1)C(=O)NCC(=O)O` (H-His-Gly-OH), the inhibition turned out to be 0%.
The same measure, in the same setting: to `CCCC(Cc1c[nH]cn1)(C(=O)OC)[N+](=O)[O-]` (racemic) belongs 32%; to `CCCC(N)(Cc1c[nH]cn1)C(=O)OC` (racemic), 2%.
With `CCCCC(Cc1c[nH]cn1)(C(=O)OC)[N+](=O)[O-]` (racemic), the inhibition is 24%.
Same read-out and setting: the same measure for `CCCCC(N)(Cc1c[nH]cn1)C(=O)O` (racemic): 3%.
Still for that read-out and setting: to `CCCCC(N)(Cc1c[nH]cn1)C(=O)OC` (racemic) belongs 0%; to `CCCCOC(=O)C(N)Cc1c[nH]cn1` (racemic), 62%; to `CCCOC(=O)C(N)Cc1c[nH]cn1` (racemic), 22%.
With `CCOC(=O)C(CC)(Cc1c[nH]cn1)[N+](=O)[O-]` (racemic), the inhibition was 5%.
Same read-out and setting: the same measure for `CCOC(=O)C(Cc1c[nH]cn1)(c1ccccc1)[N+](=O)[O-]` (racemic): 22%; for `CCOC(=O)C(N)(CC)Cc1c[nH]cn1` (racemic): 13%; for `CNC(=O)C(N)Cc1c[nH]cn1` (racemic): 0%.
Same read-out and setting: the same measure for `COC(=O)C(C)(Cc1c[nH]cn1)[N+](=O)[O-]` (racemic): 25%; for `COC(=O)C(C)(N)Cc1c[nH]cn1` (racemic): 3%; for `Cc1nc(CC(N)C(=O)O)c[nH]1` (racemic): 0%.
Still for that read-out and setting: to `O=C(O)C(Br)Cc1cnc[nH]1` (racemic) belongs 13%.

The next experiment has the same target. The experiment in a line: Inhibition of histidine decarboxylase in Sprague-Dawley rat stomach assessed as decrease in 14CO2 production using L-histidine-carboxyl-14C as substrate at 0.32 mM by scintillation counting analysis. The method in brief: as §1
Consider `C[C@](N)(Cc1c[nH]cn1)C(=O)O`, for which the inhibition worked out at 50%.

A further experiment has the same target. The experiment in a line: Inhibition of histidine decarboxylase in Sprague-Dawley rat stomach assessed as decrease in 14CO2 production using L-histidine-carboxyl-14C as substrate at 0.50 mM by scintillation counting analysis. In a few lines:
as §1
On to `CC(=O)N[C@@H](Cc1c[nH]cn1)C(=O)O`, for which the inhibition came out at 0%.

Another experiment shares this target. Kind of experiment: Inhibition of histidine decarboxylase in Sprague-Dawley rat stomach assessed as decrease in 14CO2 production using L-histidine-carboxyl-14C as substrate at 0.13 mM by scintillation counting analysis. The method in brief: as §1
Take `O=C(O)CCc1c[nH]cn1`: the inhibition turned out to be 9%.
For the compound `O=C(O)[C@@H](O)Cc1c[nH]cn1`, the inhibition was 0%.
